In ChEMBL document CHEMBL1157985, “Antiplasmodial and cytotoxic activity of natural bisbenzylisoquinoline alkaloids” (J Nat Prod, 1999):

Assays:
[1] = Selectivity index, ratio of ED50 for human KB cells to IC50 for chloroquine-resistant Plasmodium falciparum W2; format: functional
Plasmodium falciparum [2] = assay: Antiplasmodial activity against chloroquine-sensitive Plasmodium falciparum D6 infected human erythrocytes as [3H]hypoxanthine uptake after 24 hrs; format: functional, organism-based
Method in brief: (§1)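 P. falciparum (D6, W2) cultured in type A+ human erythrocytes, RPMI-1640 with NaHCO3, HEPES and 10% heat-inactivated human plasma, 37 °C under 5% O2/5% CO2/90% N2. Infected red cells at 0.5-1.0% parasitemia, 1.0% hematocrit exposed to compound, duplicate seven-point series, 24 h; then 0.5 μCi [3H]hypoxanthine per well for 18 h more. Filter harvest, scintillation counting; IC50 by nonlinear regression versus zero-drug controls.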

[3] = Selectivity index, ratio of ED50 for human KB cells to IC50 for […] Plasmodium falciparum D6; format: functional
KB = assay: Cytotoxicity against human KB cells after 72 hrs by SRB assay; format: functional; conditions: read-out: ED50 (the source's name)
Method in brief: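 KB-3 cells grown in DMEM with 10% FBS at 37 °C and 5% CO₂ to 60–70% confluence, then used 1 day after a medium change. Samples were dissolved in DMSO and serially diluted in 10% aqueous DMSO. 5×10⁴ cells were exposed for 72 h at 37 °C, then TCA-fixed, stained with 0.4% SRB and read at 515 nm. Zero-day control was subtracted and values expressed relative to solvent control; ED50 by nonlinear regression.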

Plasmodium falciparum [4] = assay: Antiplasmodial activity against chloroquine-resistant Plasmodium falciparum W2 infected human erythrocytes as [3H]hypoxanthine uptake after 24 hrs; format: functional, organism-based; method in brief: as §1

SMILES	Selectivity Index [1]	IC50 (Plasmodium falciparum [2]) [nM]	Selectivity Index [3]	EC50 (KB) [nM]	IC50 (Plasmodium falciparum [4]) [nM]
COc1cc2c3cc1Oc1cc(ccc1O)C[C@@H]1c4c(cc(OC)c(O)c4Oc4ccc(cc4)C[C@@H]3N(C)CC2)CC[N+]1(C)C.[Cl-]	2	15300	>2.1	> 32800	> 16400
COc1ccc2cc1Oc1cc3c(cc1OC)CCN=C3Cc1ccc(cc1)COc1c(OC)cc3c(c1O)[C@H](C2)N(C)CC3	>200	346	>98	> 33800	169
COc1ccc2cc1Oc1cc3c(nccc3cc1OC)Cc1ccc(cc1)COc1c(OC)cc3c(c1O)[C@H](C2)N(C)CC3	220	115	130	14700	66
COc1cc2ccnc3c2cc1Oc1cc(ccc1O)C[C@H]1c2c(cc(OC)c(c2O)OCc2ccc(cc2)C3)CCN1C	>580	110	>310	> 33900	59
COc1cc2c3cc1Oc1cc(ccc1O)C[C@H]1c4c(cc(OC)c(c4O)OCc4ccc(cc4)CC3NCC2)CCN1C (stereo not given in full)	43.2	348	24.6	8580	199
COc1ccc2cc1Oc1cc3c(cc1OC)CCN=C3Cc1ccc(cc1)Oc1c3c(cc4c1[C@@H](C2)N(C)CC4)OCO3	>16.1	4980	>6.8	> 33900	2100
C[C@@H]1CC[C@H]2[C@@H](C)C(=O)O[C@@H]3O[C@@]4(C)CC[C@@H]1[C@]32OO4 [ARTEMISININ]	>4860	15.1	>4680	> 70900	14.6
COc1cc2c3cc1Oc1c(OC)c(OC)cc4c1[C@@H](Cc1ccc(O)c(c1)Oc1ccc(cc1)C[C@@H]3N(C)CC2)N(C)CC4 [BERBAMINE]	29	128	72	9210	313
COc1ccc2cc1Oc1ccc(cc1)C[C@H]1c3c(cc4c(c3Oc3cc5c(cc3OC)CCN(C)[C@@H]5C2)OCO4)CCN1C [CEPHARANTHINE]	20	231	42	9700	478
COc1ccc2cc1Oc1ccc(cc1)C[C@H]1c3cc(c(OC)cc3CCN1C)Oc1c(OC)c(OC)cc3c1[C@H](C2)N(C)CC3 [FANCHININ]	22	288	20	5800	257
COc1ccc2cc1Oc1ccc(cc1)C[C@H]1c3cc(c(OC)cc3CCN1C)Oc1c(O)c(OC)cc3c1[C@H](C2)N(C)CC3 [FANGCHINOLINE]	30	179	51	9210	306
COc1ccc2cc1Oc1ccc(cc1)C[C@H]1c3c(cc(OC)c(O)c3Oc3cc4c(cc3OC)CCN(C)[C@@H]4C2)CCN1C [HOMOAROMOLINE]	22	173	60	10400	474
COc1ccc2cc1Oc1ccc(cc1)C[C@H]1c3c(cc(OC)c4c3Oc3cc5c(cc3O4)CCN(C)[C@H]5C2)CCN1C [ISOTRILOBINE]	30	388	62	24000	788
COc1cc2c(cc1O)[C@H](Cc1ccc(OC)c(Oc3ccc(C[C@H]4c5cc(OC)c(OC)cc5CCN4C)cc3)c1)N(C)CC2 [NEOTHALIBRINE]	75	47	215	10100	135
COc1ccc2cc1Oc1ccc(cc1)C[C@H]1c3c(cc(OC)c(OC)c3Oc3cc4c(cc3OC)CCN(C)[C@@H]4C2)CCN1C [OBABERINE]	40	371	37	13800	347
COc1cc2c3cc1Oc1c(O)c(OC)cc4c1[C@@H](Cc1ccc(O)c(c1)Oc1ccc(cc1)C[C@@H]3N(C)CC2)N(C)CC4 [OBAMEGINE]	17	354	40	14100	825
COc1ccc2cc1Oc1ccc(cc1)C[C@@H]1c3cc(c(OC)cc3CCN1C)Oc1c(OC)c(OC)cc3c1[C@@H](C2)N(C)CC3 [PHAEANTHINE]	22	305	35	10800	498
C=C[C@H]1CN2CC[C@H]1C[C@H]2[C@H](O)c1ccnc2ccc(OC)cc12 [QUININE]	>222	23.4	>285	> 55400	250
COc1ccc2cc1Oc1ccc(cc1)C[C@@H]1NCCc3cc(OC)c4c(c31)Oc1cc3c(cc1O4)CCN(C)[C@H]3C2 [TRILOBINE]	19	169	49	8300	451
